{"data": "Assay results collected from several papers", "note": "Protocols differ between the studies behind these lines."}
{"Structure (SMILES)": "C=CC(=O)NC1CCN(c2ncc3ncnc(Nc4ccc(Oc5ccc6c(c5)ncn6C)c(C)c4)c3n2)CC1", "cell line": "Hs766T", "test": "cell growth or viability", "quantity": "EC50", "value": "1.15 µM"}
{"Structure (SMILES)": "CC(C)c1ccccc1[C@@H]1CCCN1C1CC2(CCN(c3ccc(C(=O)NS(=O)(=O)c4ccc(NC[C@H]5CC[C@](C)(O)CC5)c([N+](=O)[O-])c4)c(Oc4cnc5[nH]ccc5c4)c3)CC2)C1", "cell line": "MINO", "test": "cell growth or viability, ATP luminescence", "conditions": "48 h", "quantity": "IC50", "value": "0.013 µM"}
{"Structure (SMILES)": "C=CC(=O)c1cccnc1Nc1cc(C(F)(F)F)ccc1OCc1ccccc1", "cell line": "NCI-H226", "test": "cell growth or viability, CCK-8", "conditions": "72 h", "quantity": "GI50", "value": "12.8 µM"}
{"Structure (SMILES)": "CC1(C)CCC(CN2CCN(c3ccc(C(=O)NS(=O)(=O)c4ccc(NCC5CCOCC5)c([N+](=O)[O-])c4)c(Oc4cnc5[nH]ccc5c4)c3)CC2)=C(c2ccc(Cl)cc2)C1", "cell line": "SU-DHL-8", "test": "cell growth or viability, ATP luminescence", "conditions": "48 h", "quantity": "IC50", "value": "5.38 µM"}
{"Structure (SMILES)": "O=C(O)c1cccnc1Nc1cccc(C(F)(F)F)c1", "cell line": "NCI-H226", "test": "cell growth or viability, CCK-8", "conditions": "72 h", "quantity": "GI50", "value": "> 40 µM"}
{"Structure (SMILES)": "C=CC(=O)N1CCN(c2nc(=O)n(-c3c(C)ccnc3C(C)C)c3nc(-c4c(O)cccc4F)c(F)cc23)[C@@H](C)C1", "cell line": "Calu-1", "test": "cell growth or viability, ATP luminescence", "quantity": "IC50", "value": "0.00775 µM"}
{"Structure (SMILES)": "CN(C)C(=O)c1cc2cnc(Nc3ccc(N4CCNCC4)cn3)nc2n1C1CCCC1", "cell line": "human Neutrophil", "test": "reactive oxygen species, inhibitor", "quantity": "IC50", "value": "1.67 µM"}
{"Structure (SMILES)": "C=C(F)C(=O)N1CCN(c2nc(OC[C@@H]3CCCN3C)nc3c2CCN(c2cccc4cccc(Cl)c24)C3)C[C@@H]1CC#N", "cell line": "Calu-1", "test": "cell growth or viability, ATP luminescence", "conditions": "3D culture", "quantity": "IC50", "value": "0.0409 µM"}
{"Structure (SMILES)": "O=C(O)c1ccc2c(c1)nc(Nc1cccc(Cl)c1)c1ccncc12", "cell line": "NCI-H226", "test": "cell growth or viability, resazurin", "conditions": "48 h", "quantity": "IC50", "value": "14.2 µM"}
